Measurements published in ChEMBL document CHEMBL3872208, “Synthesis and pharmacological characterization of novel N-(trans-4-(2-(4-(benzo[d]isothiazol-3-yl)piperazin-1-yl)ethyl)cyclohexyl)amides as potential multireceptor atypical antipsychotics” (Eur J Med Chem, 2016).
The source made the active and inactive calls. The rule behind the calls is not given here.

Tests used:
D(2) dopamine receptor = D(2) dopamine receptor (Homo sapiens, UniProt P14416); assay: Displacement of [3H]spiperone from recombinant human D2L receptor expressed in CHO cell membranes after 60 mins by scintillation counting method
Chain of D(2) dopamine receptor (P14416 whole entry): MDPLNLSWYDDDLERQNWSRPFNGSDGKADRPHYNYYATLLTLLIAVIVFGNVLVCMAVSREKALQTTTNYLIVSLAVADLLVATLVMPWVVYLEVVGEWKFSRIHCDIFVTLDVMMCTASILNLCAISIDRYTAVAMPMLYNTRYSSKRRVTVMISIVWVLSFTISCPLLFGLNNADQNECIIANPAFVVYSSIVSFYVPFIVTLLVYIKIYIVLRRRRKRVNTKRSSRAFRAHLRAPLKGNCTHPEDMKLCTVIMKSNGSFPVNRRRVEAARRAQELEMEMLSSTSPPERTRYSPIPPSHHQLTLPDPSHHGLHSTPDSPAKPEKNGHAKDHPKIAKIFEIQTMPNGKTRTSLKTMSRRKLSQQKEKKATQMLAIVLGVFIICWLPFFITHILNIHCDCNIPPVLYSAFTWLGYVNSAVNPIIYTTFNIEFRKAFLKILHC

[1] = molecular target: T1, 5-hydroxytryptamine receptor 1A (Homo sapiens, UniProt P08908); assay: Displacement of [3H]8-OH-DPAT from recombinant human 5-HT1A receptor expressed in HEK293 cell membranes after 60 mins by scintillation counting method
T1 sequence (P08908 whole entry): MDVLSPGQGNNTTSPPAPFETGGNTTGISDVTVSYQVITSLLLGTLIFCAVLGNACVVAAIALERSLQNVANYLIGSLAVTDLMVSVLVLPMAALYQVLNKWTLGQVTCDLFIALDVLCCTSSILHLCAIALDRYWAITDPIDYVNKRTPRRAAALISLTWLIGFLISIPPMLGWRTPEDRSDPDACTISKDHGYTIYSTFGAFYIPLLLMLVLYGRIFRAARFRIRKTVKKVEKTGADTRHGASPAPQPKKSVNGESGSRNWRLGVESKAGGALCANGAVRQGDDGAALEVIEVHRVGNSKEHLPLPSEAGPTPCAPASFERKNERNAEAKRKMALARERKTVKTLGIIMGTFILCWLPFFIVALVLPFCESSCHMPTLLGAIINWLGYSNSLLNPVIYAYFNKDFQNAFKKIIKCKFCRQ

D(3) dopamine receptor = D(3) dopamine receptor (Homo sapiens, UniProt P35462); assay: Displacement of [3H]methyl-spiperone from recombinant human D3 receptor expressed in CHO cell membranes after 60 mins by scintillation counting method
Chain of D(3) dopamine receptor (P35462 whole entry): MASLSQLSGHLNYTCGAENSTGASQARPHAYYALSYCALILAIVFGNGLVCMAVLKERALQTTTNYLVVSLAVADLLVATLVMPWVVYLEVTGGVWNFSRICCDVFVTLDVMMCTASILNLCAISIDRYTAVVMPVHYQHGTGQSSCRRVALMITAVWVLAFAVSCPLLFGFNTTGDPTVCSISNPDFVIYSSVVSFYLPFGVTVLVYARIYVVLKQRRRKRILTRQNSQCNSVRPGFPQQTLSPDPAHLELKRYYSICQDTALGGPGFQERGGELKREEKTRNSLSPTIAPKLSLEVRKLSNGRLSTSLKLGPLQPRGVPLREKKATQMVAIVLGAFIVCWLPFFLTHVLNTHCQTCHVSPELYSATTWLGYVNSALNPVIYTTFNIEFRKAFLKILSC

[2] = molecular target: T2, 5-hydroxytryptamine receptor 2A (Homo sapiens, UniProt P28223); assay: Displacement of [3H]ketanserin from recombinant human 5-HT2A receptor expressed in HEK293 cell membranes after 60 mins by scintillation counting method
T2 sequence (P28223 whole entry): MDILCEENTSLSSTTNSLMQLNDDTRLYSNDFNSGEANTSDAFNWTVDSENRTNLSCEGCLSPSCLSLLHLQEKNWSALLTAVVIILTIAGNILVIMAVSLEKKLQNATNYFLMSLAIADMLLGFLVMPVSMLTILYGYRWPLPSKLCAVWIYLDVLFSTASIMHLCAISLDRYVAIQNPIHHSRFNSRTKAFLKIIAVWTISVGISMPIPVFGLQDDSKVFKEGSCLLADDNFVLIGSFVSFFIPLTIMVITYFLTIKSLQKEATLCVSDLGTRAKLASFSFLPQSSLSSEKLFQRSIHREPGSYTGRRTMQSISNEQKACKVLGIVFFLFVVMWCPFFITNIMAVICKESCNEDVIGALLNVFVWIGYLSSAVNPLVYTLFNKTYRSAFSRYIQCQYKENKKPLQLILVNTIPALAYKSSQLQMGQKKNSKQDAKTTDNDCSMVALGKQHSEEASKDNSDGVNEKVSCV

CHO = assay: Selectivity ratio of Ki for displacement of [3H]spiperone from recombinant human D2L receptor expressed in CHO cell membranes to Ki for displacement of [3H]methyl-spiperone from recombinant human D3 receptor expressed in CHO cell membranes
Method in brief: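 D2L binding: CHO membranes (16 µg protein) with 0.3 nM [3H]methyl-spiperone in 50 mM Tris-HCl pH 7.4, 120 mM NaCl, 10 mM MgCl2, 1 mM EDTA, with butaclamol for nonspecific binding. D3 binding: membranes (8 µg) with 0.3 nM [3H]methyl-spiperone in the same Tris buffer with 5 mM KCl, 5 mM MgCl2, 5 mM EDTA, with (+)butaclamol for nonspecific binding. Both run 60 min at 22 °C, then GF/B filtration. Ki by Cheng–Prusoff; ratio is D2 Ki/D3 Ki.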

Rattus norvegicus [3] = assay: Antipsychotic activity in Sprague-Dawley rat assessed as inhibition of conditioned avoidance behavior at 1.0 to 2.0 mg/kg, ip administered as single dose measured after 1 hr; type: functional, organism-based
Method in brief: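 Male SD rats (150–180 g, 6 per group) trained in automated shuttle-boxes; only rats exceeding 80% avoidance were used. Single i.p. dose of 1.0 or 2.0 mg/kg given 1 h before a 20-trial session. Read-out is percentage of avoidance (mean ± SEM, n = 6), compared with the vehicle group.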

Rattus norvegicus [4] = assay: Toxicity in Sprague-Dawley rat assessed as cataleptogenic effect by measuring time spent in cataleptic position at 1 to 10 mg/kg, po measured after 0.5 to 2 hrs; type: organism-based; conditions: in vivo
Method in brief: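 Male SD rats (180–250 g, n = 7) dosed orally at 1.0, 3.0 or 10.0 mg/kg. Forepaws placed on a bar 0.9 cm in diameter, 11 cm high, at 30, 60 and 120 min after dosing. Time held is expressed as a percentage of the 60 s maximum (mean ± SEM).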

[5] = molecular target: T3, 5-hydroxytryptamine receptor 1A (Homo sapiens) (UniProt P08908); conditions: CHO-K1, 10 uM
T3 sequence (whole entry): T1 sequence (P08908 whole entry)

[6] = molecular target: T2, 5-hydroxytryptamine receptor 2A; conditions: CHO-K1, 10 uM

Row | Compound | Ki (D(2) dopamine receptor) | Ki [1] | Ki (D(3) dopamine receptor) | Ki [2] | Ratio Ki (CHO) | inhibition (Rattus norvegicus [3]) | Activity (Rattus norvegicus [4]) | inhibition [5] | inhibition [6]
1 | Cc1ccc(S(=O)(=O)N[C@H]2CC[C@H](CCN3CCN(c4nsc5ccccc45)CC3)CC2)cc1 | 0.42 nM | 3.9 nM | 0.062 nM | 0.26 nM | 6.77 |  |  |  | 
2 | O=C(Nc1ccccc1)N[C@H]1CC[C@H](CCN2CCN(c3nsc4ccccc34)CC2)CC1 | 0.63 nM | 1.4 nM | 0.043 nM | 0.21 nM | 14.7 | Active |  |  | 
3 | O=C(N[C@H]1CC[C@H](CCN2CCN(c3nsc4ccccc34)CC2)CC1)c1cccs1 | 0.19 nM | 1.1 nM | 0.056 nM | 0.15 nM | 3.4 |  |  |  | 
4 | CCCS(=O)(=O)N[C@H]1CC[C@H](CCN2CCN(c3nsc4ccccc34)CC2)CC1 | 1.9 nM | 1.1 nM | 0.22 nM | 0.34 nM | 8.64 |  |  |  | 
5 | CCN(C)C(=O)N[C@H]1CC[C@H](CCN2CCN(c3nsc4ccccc34)CC2)CC1 | 0.51 nM | 1.4 nM | 0.78 nM | 0.5 nM | 0.65 |  |  |  | 
6 | CC(=O)N[C@H]1CC[C@H](CCN2CCN(c3nsc4ccccc34)CC2)CC1 | 25 nM | 0.69 nM | 0.16 nM | 5.8 nM | 156 |  |  |  | 
7 | O=S(=O)(N[C@H]1CC[C@H](CCN2CCN(c3nsc4ccccc34)CC2)CC1)c1cccnc1 | 0.35 nM | 11 nM | 0.058 nM | 8.1 nM | 6.03 |  |  |  | 
8 | O=C(N[C@H]1CC[C@@H](CCN2CCN(c3nsc4ccccc34)CC2)CC1)c1ccco1 | 6.3 nM | 2.2 nM | 2.3 nM | 0.19 nM | 2.74 |  |  |  | 
9 | CN(C)C(=O)N[C@H]1CC[C@H](CCN2CCN(c3nsc4ccccc34)CC2)CC1 | 0.53 nM | 1.2 nM | 0.4 nM | 0.6 nM | 1.33 |  |  |  | 
10 | O=C(N[C@H]1CC[C@H](CCN2CCN(c3nsc4cc([N+](=O)[O-])ccc34)CC2)CC1)c1ccco1 | 26 nM | 39 nM | 0.24 nM | 1.8 nM | 108 |  |  |  | 
11 | O=C(N[C@H]1CC[C@H](CCN2CCN(c3nsc4ccccc34)CC2)CC1)C(F)(F)F | 1.7 nM | 1.1 nM | 0.27 nM | 0.63 nM | 6.3 |  |  |  | 
12 | CCC(=O)N[C@H]1CC[C@H](CCN2CCN(c3nsc4ccccc34)CC2)CC1 | 18 nM | 1.5 nM | 0.052 nM | 1.1 nM | 346 |  |  |  | 
13 | O=C(N[C@H]1CC[C@H](CCN2CCN(c3nsc4ccccc34)CC2)CC1)c1ccc[nH]1 |  |  |  |  | 0.68 |  |  |  | 
14 | CCOC(=O)N[C@H]1CC[C@@H](CCN2CCN(c3nsc4ccccc34)CC2)CC1 | 4 nM | 0.57 nM | 2 nM | 0.18 nM | 2 |  |  |  | 
15 | CS(=O)(=O)N[C@H]1CC[C@H](CCN2CCN(c3nsc4ccccc34)CC2)CC1 | 8.9 nM | 1.3 nM | 0.095 nM | 0.28 nM | 93.7 |  |  |  | 
16 | CC(C)N(C(=O)N[C@H]1CC[C@H](CCN2CCN(c3nsc4ccccc34)CC2)CC1)C(C)C | 0.72 nM | 2.3 nM | 1.4 nM | 0.38 nM | 0.51 |  |  |  | 
17 | CN([C@H]1CC[C@H](CCN2CCN(c3nsc4ccccc34)CC2)CC1)S(=O)(=O)c1cccs1 | 0.3 nM | 2.9 nM | 0.046 nM | 1.2 nM | 6.52 |  |  |  | 
18 | COCC(=O)N[C@H]1CC[C@H](CCN2CCN(c3nsc4ccccc34)CC2)CC1 | 9.6 nM | 3 nM | 0.31 nM | 0.24 nM | 31 |  |  |  | 

Row | Compound | Ki (D(2) dopamine receptor) | Ki [1] | Ki (D(3) dopamine receptor) | Ki [2] | Ratio Ki (CHO) | inhibition (Rattus norvegicus [3]) | Activity (Rattus norvegicus [4]) | inhibition [5] | inhibition [6]
19 | N[C@H]1CC[C@H](CCN2CCN(c3nsc4ccccc34)CC2)CC1 | 4.6 nM | 7.2 nM | 9.6 nM | 0.21 nM | 0.48 |  |  |  | 
20 | Cc1nc2n(c(=O)c1CCN1CCC(c3noc4cc(F)ccc34)CC1)CCCC2 [RISPERIDONE] |  |  |  |  |  |  | Non-Toxic |  | 
21 | CSc1ccc2c(c1)C(N1CCN(C)CC1)Cc1ccccc1S2 (centres undefined) |  |  |  |  |  |  |  | 108% | 100%
22 | O=C(N[C@H]1CC[C@H](CCN2CCN(c3nsc4ccccc34)CC2)CC1)c1cccnc1 | 0.85 nM | 2.1 nM | 0.09 nM | 0.29 nM | 9.44 |  |  |  | 
23 | O=C(N[C@H]1CC[C@H](CCN2CCN(c3nsc4ccccc34)CC2)CC1)C1CC1 | 0.85 nM | 0.92 nM | 0.21 nM | 0.35 nM | 4.05 |  |  |  | 
24 | O=C(N[C@H]1CC[C@H](CCN2CCN(c3nsc4ccccc34)CC2)CC1)N1CCOCC1 | 2.2 nM | 15 nM | 1.6 nM | 3.2 nM | 1.38 |  |  |  | 
25 | O=C(Nc1cccnc1)N[C@H]1CC[C@H](CCN2CCN(c3nsc4ccccc34)CC2)CC1 | 0.51 nM | 12 nM | 0.055 nM | 0.14 nM | 9.27 |  |  |  | 
26 | O=C(N[C@H]1CC[C@H](CCN2CCN(c3nsc4ccccc34)CC2)CC1)C1CCCCC1 | 0.94 nM | 5.6 nM | 0.19 nM | 0.36 nM | 4.95 |  |  |  | 
27 | O=C(NC[C@H]1CC[C@H](CN2CCN(c3nsc4ccccc34)CC2)CC1)c1ccco1 | 8.9 nM | 5.3 nM | 1 nM | 16 nM | 8.9 |  |  |  | 
28 | CCOC(=O)N1CCC(CCN2CCN(c3nsc4ccccc34)CC2)CC1 | 10 nM | 1.3 nM | 8.7 nM | 3.3 nM | 1.15 |  |  |  | 
29 | Nc1ccc2c(N3CCN(CC[C@H]4CC[C@H](NC(=O)c5ccco5)CC4)CC3)nsc2c1 | 14 nM | 33 nM | 1.1 nM | 4.3 nM | 12.7 |  |  |  | 
30 | O=C(N[C@H]1CC[C@H](CCN2CCN(c3nsc4ccccc34)CC2)CC1)c1ccccc1 | 0.33 nM | 1.7 nM | 0.047 nM | 0.24 nM | 7.02 |  |  |  | 
31 | O=S(=O)(N[C@H]1CC[C@H](CCN2CCN(c3nsc4ccccc34)CC2)CC1)c1cccs1 |  | 1.1 nM |  |  |  | Active |  |  | 
32 | CCCC(=O)N[C@H]1CC[C@H](CCN2CCN(c3nsc4ccccc34)CC2)CC1 | 2.8 nM | 2.1 nM | 0.14 nM | 0.87 nM | 20 |  |  |  | 
33 | CN(C(=O)N[C@H]1CC[C@H](CCN2CCN(c3nsc4ccccc34)CC2)CC1)c1ccccc1 |  | 5.2 nM | 1.2 nM |  |  |  |  |  | 
34 | O=C(NCc1ccccc1)N[C@H]1CC[C@H](CCN2CCN(c3nsc4ccccc34)CC2)CC1 | 1.4 nM | 5.3 nM | 0.18 nM | 0.91 nM | 7.78 |  |  |  | 
35 | O=C(c1ccco1)N1CCC(CCN2CCN(c3nsc4ccccc34)CC2)CC1 | 15 nM | 0.72 nM | 7.3 nM | 2.2 nM | 2.2 |  |  |  | 
